The term IC50 denotes the concentration needed to halve the response being measured.

Consider six molecules from ChEMBL document CHEMBL1126090, “Electrophilic opioid ligands. Oxygen tethered alpha-methylene-gamma-lactone, acrylate, isothiocyanate, and epoxide derivatives of 6 beta-naltrexol” (J Med Chem, 1992).

The target in test [1] is Opioid receptors; mu/kappa/delta. Briefly: Inhibition of 0.5 nM [3H]bremazocine binding to guinea pig brain membrane opioid receptors. The arrangement: species or system Cavia porcellus.
Test [2] concerns the target T1, Opioid receptors; mu/kappa/delta (Homo sapiens) (UniProt P41145+P41143+P35372). Briefly: Compound was evaluated for the percent recovery of 0.5 nM of [3H]- bremazocine binding to total opioid receptor in guinea pig brain membranes at 50 (nM) concentration protection by 1 uM Naloxone. It counts as cell membranes. As to conditions: Cavia porcellus, Membrane, target entry is the homologue from another species. A digest of the protocol: (§1)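 Membranes were then washed (4-fold dilution, 20000g for 15 min, 37 °C for 15 min in 3 volumes, recentrifuged) and assayed with the named radioligand by filtration binding. Reported as percent recovery.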

Test [3] addresses T1, Opioid receptors; mu/kappa/delta (Homo sapiens). Briefly: Compound was evaluated for the percent recovery of 0.5 nM of [3H]- bremazocine binding to total opioid receptor in unwashed guinea pig brain membranes at 50 (nM) concentration of the compound. It is filed as cell membranes. Particulars: Cavia porcellus, Membrane, target entry is the homologue from another species.
For test [4], the target named is Kappa-type opioid receptor (Cavia porcellus, UniProt P41144). Briefly: Displacement of 0.5 nM [3H]bremazocine from guinea pig brain membrane opioid receptor kappa with 100 nM DAGO and 100 nM DPDPE. A digest of the protocol: (§2)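 Crude guinea pig brain membrane homogenate. Compounds as free amine in 50% acetic acid, serially diluted in water; nine concentrations in competition with radioligand ([3H]DAGO for μ; [3H]bremazocine plus unlabeled DAGO and DPDPE for κ). Incubated in 50 mM Tris-HCl pH 7.4, 25 °C, 1 h. Then GF/B filtration, two cold buffer rinses, scintillation counting. IC50 by log-probit analysis.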
Sequence of Kappa-type opioid receptor (P41144 whole entry): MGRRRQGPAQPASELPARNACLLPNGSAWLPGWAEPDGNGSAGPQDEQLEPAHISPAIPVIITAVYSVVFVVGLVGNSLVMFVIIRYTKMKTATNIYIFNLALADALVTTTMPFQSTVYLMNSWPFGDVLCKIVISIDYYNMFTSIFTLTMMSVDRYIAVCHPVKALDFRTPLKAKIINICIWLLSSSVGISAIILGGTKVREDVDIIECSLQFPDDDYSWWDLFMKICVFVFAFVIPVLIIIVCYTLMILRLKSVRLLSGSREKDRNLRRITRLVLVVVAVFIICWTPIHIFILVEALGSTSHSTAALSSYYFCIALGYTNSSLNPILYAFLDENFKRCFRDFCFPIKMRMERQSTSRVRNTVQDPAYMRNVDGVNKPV

The target of test [5] is Mu-type opioid receptor (Cavia porcellus, UniProt P97266). In words: inhibition of 1.0 nM [3H]- DAGO binding to guinea pig brain membrane opioid receptor mu. A digest of the protocol: as §2
Sequence of Mu-type opioid receptor (P97266 whole entry): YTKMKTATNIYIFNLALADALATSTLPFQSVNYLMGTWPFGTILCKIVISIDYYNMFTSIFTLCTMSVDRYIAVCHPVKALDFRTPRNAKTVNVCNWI
Test [6] has as its target T1, Opioid receptors; mu/kappa/delta (Homo sapiens). In words: Compound was evaluated for the percent recovery of 0.5 nM of [3H]- bremazocine binding to total opioid receptor in washed guinea pig brain membranes at 50 (nM) concentration of the compound. It counts as cell membranes. Particulars: Cavia porcellus, Membrane, target entry is the homologue from another species. A digest of the protocol: (§3)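 Guinea pig brain membranes were exposed to ligand for 1 h at 25 °C. Washing: 4-fold dilution with buffer, 20000g for 15 min, pellet resuspended in 3 volumes of buffer, 37 °C for 15 min, recentrifuged, resuspended in the original volume. Rebinding with the named radioligand in Tris-HCl pH 7.4, 25 °C, 1 h, filtration, scintillation. Reported as percent recovery.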

In test [7] the target is Mu-type opioid receptor (Cavia porcellus) (UniProt P97266). In words: Compound was evaluated for the percent recovery of 1.0 nM of [3H]- DAGO binding to opioid receptor mu in washed guinea pig brain membranes at 10(nM) concentration. It counts as cell membranes. Particulars: Membrane. A digest of the protocol: as §3
Sequence of Mu-type opioid receptor (Cavia porcellus) (P97266 whole entry): as above
The target in test [8] is T1, Opioid receptors; mu/kappa/delta (Homo sapiens). In words: Compound was evaluated for the percent recovery of 0.5 nM of [3H]- bremazocine binding to of total opioid receptor in washed guinea pig brain membranes at 50 (nM) concentration of the compound. It is filed as cell membranes. As to conditions: Cavia porcellus, Membrane, target entry is the homologue from another species. A digest of the protocol:
as §3

For test [9], the target named is Delta-type opioid receptor (Homo sapiens) (UniProt P41143). Briefly: Compound was evaluated for the percent recovery of 1.0 nM of [3H]- DPDPE binding to Opioid receptor delta 1 in guinea pig brain membranes at 17(nM) concentration protection by 1 uM Naloxone. It counts as cell membranes. Particulars: Cavia porcellus, Membrane, target entry is the homologue from another species. A digest of the protocol: as §1
Sequence of Delta-type opioid receptor (Homo sapiens) (P41143 whole entry): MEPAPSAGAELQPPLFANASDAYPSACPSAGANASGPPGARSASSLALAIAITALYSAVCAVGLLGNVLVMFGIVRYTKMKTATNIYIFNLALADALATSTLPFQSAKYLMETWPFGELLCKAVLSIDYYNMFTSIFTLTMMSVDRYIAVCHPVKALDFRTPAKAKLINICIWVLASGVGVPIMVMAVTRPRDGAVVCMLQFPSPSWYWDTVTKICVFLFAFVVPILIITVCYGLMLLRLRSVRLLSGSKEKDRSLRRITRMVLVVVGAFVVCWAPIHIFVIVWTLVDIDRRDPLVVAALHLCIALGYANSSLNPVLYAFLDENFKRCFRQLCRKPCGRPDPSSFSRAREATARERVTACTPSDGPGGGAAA

In test [10] the target is Mu-type opioid receptor (Cavia porcellus) (UniProt P97266). In words: Compound was evaluated for the percent recovery of 1.0 nM of [3H]- DAGO binding to opioid receptor mu in un washed guinea pig brain membranes at 10(nM) concentration. As to conditions: Membrane.
The target is the same in test [11]. In words: Compound was evaluated for the percent recovery of 1.0 nM of [3H]- DAGO binding to opioid receptor mu in guinea pig brain membranes at 10 (nM) concentration protection by 1 uM Naloxone. It is filed as cell membranes. As to conditions: Membrane. A digest of the protocol:
as §1

The target of test [12] is T1, Opioid receptors; mu/kappa/delta (Homo sapiens). In words: Compound was evaluated for the percent recovery of 0.5 nM of [3H]- bremazocine binding to of total opioid receptor in unwashed guinea pig brain membranes at 50(nM) concentration of the compound. As to conditions: Cavia porcellus, Membrane, target entry is the homologue from another species. It counts as cell membranes.

In test [13] the target is Mu-type opioid receptor (Cavia porcellus) (UniProt P97266). Briefly: Compound was evaluated for the percent recovery of 1.0 nM of [3H]- DAGO binding to opioid receptor mu in un washed guinea pig brain membranes at 10 (nM) concentration. As to conditions: Membrane.
Test [14] has the same target. In words: Compound was evaluated for the percent recovery of 1.0 nM of [3H]- DAGO binding to opioid receptor mu in washed guinea pig brain membranes at 10 (nM) concentration. It counts as cell membranes. Particulars: Membrane. A digest of the protocol: as §3
Test [15] has as its target Delta-type opioid receptor (Homo sapiens) (UniProt P41143). Briefly: Compound was evaluated for the percent recovery of 1.0 nM of [3H]- DPDPE binding to Opioid receptor delta 1 in guinea pig brain membranes at 22(nM) concentration protection by 1 uM Naloxone. It counts as cell membranes. Particulars: Cavia porcellus, Membrane, target entry is the homologue from another species. A digest of the protocol:
as §1

T1 sequence (P35372 whole entry, looked up): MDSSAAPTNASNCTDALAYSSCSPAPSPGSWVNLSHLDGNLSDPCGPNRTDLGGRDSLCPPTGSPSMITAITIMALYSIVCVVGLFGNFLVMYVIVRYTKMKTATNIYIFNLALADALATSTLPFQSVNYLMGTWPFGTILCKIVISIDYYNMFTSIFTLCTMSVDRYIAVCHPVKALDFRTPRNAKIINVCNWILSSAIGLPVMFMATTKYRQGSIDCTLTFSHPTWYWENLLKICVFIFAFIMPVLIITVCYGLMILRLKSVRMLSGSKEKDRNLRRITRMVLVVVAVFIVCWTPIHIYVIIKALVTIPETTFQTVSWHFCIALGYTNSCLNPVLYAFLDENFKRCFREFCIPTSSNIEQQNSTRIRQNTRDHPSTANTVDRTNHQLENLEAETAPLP
T1 sequence (P41143 whole entry, looked up): as the sequence (P41143 whole entry) above
T1 sequence (P41145 whole entry, looked up): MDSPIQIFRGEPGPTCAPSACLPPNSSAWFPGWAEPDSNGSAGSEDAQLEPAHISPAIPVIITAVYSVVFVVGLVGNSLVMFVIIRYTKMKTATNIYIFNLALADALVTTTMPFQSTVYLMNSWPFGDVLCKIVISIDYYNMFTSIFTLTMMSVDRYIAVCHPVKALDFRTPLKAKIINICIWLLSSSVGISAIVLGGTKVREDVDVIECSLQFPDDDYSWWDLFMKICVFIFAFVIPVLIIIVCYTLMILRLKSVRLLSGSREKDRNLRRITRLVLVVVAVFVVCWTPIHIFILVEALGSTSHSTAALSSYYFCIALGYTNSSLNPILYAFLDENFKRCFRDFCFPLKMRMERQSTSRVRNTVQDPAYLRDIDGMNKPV

Turning to `Oc1ccc2c3c1O[C@H]1[C@H](OC[C@@H]4CO4)CC[C@@]4(O)[C@@H](C2)N(CC2CC2)CC[C@]314`, the IC50 in test [1] stood at 12 nM; in test [4] it was 17 nM; in [5], 3.5 nM. The % recovery in test [2] worked out at 88; in test [3] it was 10; in test [6], 79.

`Oc1ccc2c3c1O[C@H]1[C@H](OC[C@H]4CO4)CC[C@@]4(O)[C@@H](C2)N(CC2CC2)CC[C@]314`: the figures for the IC50 in test [1], in test [4] and in test [5] were 11 nM, 17 nM and 2.9 nM, respectively.

In the case of `C=C1C[C@@H](CO[C@@H]2CC[C@@]3(OC(C)=O)[C@H]4Cc5ccc(O)c6c5[C@@]3(CCN4CC3CC3)[C@H]2O6)OC1=O`, the % recovery in test [7] worked out at 71; in [2], 61; in [8], 54; in test [9] it was 71; in [10], 21; in [11] it was 55. The molecule also gave a % recovery in test [12] of 20. In addition, the IC50 in test [1] came to 14 nM; in test [4], 25 nM; in test [5], 2.8 nM.

Turning to `C=C1C[C@@H](CO[C@@H]2CC[C@@]3(O)[C@H]4Cc5ccc(O)c6c5[C@@]3(CCN4CC3CC3)[C@H]2O6)OC1=O`, the IC50 stood at 18 nM in [1], 28 nM in test [4] and 3.4 nM in test [5].

Turning to `C=C1C[C@H](CO[C@@H]2CC[C@@]3(OC(C)=O)[C@H]4Cc5ccc(O)c6c5[C@@]3(CCN4CC3CC3)[C@H]2O6)OC1=O`, the IC50 in test [1] was 15 nM; in [4], 48 nM; in test [5], 2.2 nM. Also, the % recovery in [2] is 84; in [13], 10; in test [3], 27; in [11], 94; in test [14], 49; in [6] it was 68. This molecule also had a % recovery in [15] of 86.

For the molecule `C=C1C[C@H](CO[C@@H]2CC[C@@]3(O)[C@H]4Cc5ccc(O)c6c5[C@@]3(CCN4CC3CC3)[C@H]2O6)OC1=O`, the IC50 in test [1] worked out at 19 nM; in test [4] it was 44 nM; in [5], 4.2 nM. In test [11], this molecule registered a % recovery of 88.
